Reference: ChEMBL document CHEMBL1124035, “1-Amino-substituted 4-methyl-5H-pyrido[4,3-b]indoles (gamma-carbolines) as tricyclic analogues of ellipticines: a new class of antineoplastic agents” (1988)

Assays:
[1] = system: Mus musculus; assay: Median survival day in P388 leukemia model when a dose of 50 mg/kg administered intravenously to mice; format: functional; settings: route intravenous
Summary of the method: (§1)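 P388 leukaemia in CDF1 hybrid mice, 10 per group. At D0, 10^6 viable cells were inoculated ip, followed by a single iv dose on D1. Weight change, median survival day, T/C (treated/control median survival × 100) and survivors at D30 were recorded.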

[2] = system: Mus musculus; assay: Antitumor activity against L1210 cells at a dose of 40 mg/kg administered intravenously to mice; format: functional; settings: route intravenous
Summary of the method: (§2)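 P388 (10^6 cells) or L1210 (10^5 cells) leukemia was inoculated ip in mice at D0, followed by a single iv drug treatment on D1. Weight change was recorded. T/C % = median survival day of treated / controls × 100; survivors noted at D30; 10-15 mice per group.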

[3] = system: Mus musculus; assay: […] in C38 adenocarcinoma cell line when a dose of 50 mg/kg administered intravenously to mice; format: functional, MC-38; settings: route intravenous
Summary of the method: (§3)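 C38 colon adenocarcinoma in hybrid BD F1 mice, 10 per test. A standard 3-mm³ tumour fragment was implanted sc. Drugs were given iv at the stated doses on D1 or on D2 + D9, following the Geran et al. NCI protocol.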

[4] = system: Mus musculus; assay: Weight change in g when a dose of 40 mg/kg administered intraperitoneally to P388 leukemia model; settings: route intraperitoneal
[5] = system: Mus musculus; assay: Median tumoral volume of C38 adenocarcinoma model when a dose of 100 mg/kg administered intravenously on D1 to mice; format: functional; settings: route intravenous
Summary of the method: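 Geran protocol in hybrid BDF1 mice, 10 per test, implanted sc with a standard 3-mm³ fragment of C38 colon adenocarcinoma. Drug was given iv at the stated doses on D1, or on D2 + D9, and tumor growth was followed.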

[6] = system: Mus musculus; assay: Median survival day in P388 cell line when a dose of 40 mg/kg administered intraperitoneally to P388 leukemia model; format: functional; settings: route intraperitoneal
Summary of the method: (§4)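 P388 leukaemia in CDF1 hybrid mice, 10 per group. At D0, 10^6 viable cells were inoculated ip, followed by a single ip dose of drug in distilled water on D1. Weight change, median survival day, T/C (treated/control median survival × 100) and survivors at D30 were recorded. Controls were 20 mice.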

[7] = system: Mus musculus; assay: Survivors at day 30 when a dose of 100 mg/kg administered intravenously to P388 leukemia mice model; 1/10; format: functional; settings: route intravenous; summary of the method: as §1
[8] = system: Mus musculus; assay: In vivo toxicity test on P388 cells at a dose of 50 mg/kg administered intravenously to P388 leukemia mice model; format: functional; settings: route intravenous
Summary of the method: (§5)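 Mice (10 per group) were inoculated ip at D0 with 10^6 P388 leukemia cells and given a single iv dose at D1. Read-outs were weight change (g), median survival day, T/C % versus controls and survivors at D30.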

[9] = system: Mus musculus; assay: Antitumor activity against L1210 leukemia mice model at a dose of 20 mg/kg administered intravenously; format: functional; settings: route intravenous; summary of the method: as §2
[10] = system: Mus musculus; assay: Survivors at day 30 when a dose of 10 mg/kg administered to P388 leukemia infected when tested in 10 mice; format: functional; summary of the method: as §4
[11] = system: Mus musculus; assay: Antitumor activity against P388 cells at a dose of 10 mg/kg administered intraperitoneally to mice; format: functional; settings: route intraperitoneal
[12] = system: Mus musculus; assay: In vivo toxicity test on P388 cells at a dose of 100 mg/kg administered intravenously to mice; format: functional; settings: route intravenous; summary of the method: as §5
[13] = system: Mus musculus; assay: Weight change in g when a dose of 10 mg/kg administered intraperitoneally to B16 melanoma infected mice; format: functional; settings: route intraperitoneal
Summary of the method: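 Hybrid BDF1 mice were inoculated ip at D0 with 0.5 mL of B16 melanoma homogenate (1 g tumor in 10 mL physiological serum). Drug was given ip daily on days 1-9, with cis-platinum 0.5 mg/kg as positive control on the same schedule.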

[14] = system: Mus musculus; assay: Antitumor activity against P388 cells at a dose of 50 mg/kg administered intravenously to mice; format: functional; settings: route intravenous; summary of the method: as §2
[15] = system: Mus musculus; assay: Median survival day in P388 cell line when a dose of 50 mg/kg administered intravenously to mice; format: functional; settings: route intravenous; summary of the method: as §1
[16] = system: Mus musculus; assay: […] in C38 adenocarcinoma cell line when a dose of 50 mg/kg administered intravenously in mice; format: functional, MC-38; settings: route intravenous; summary of the method: as §3
[17] = system: Mus musculus; assay: Survivors at day 60 when a dose of 2.5 mg/kg to B16 melanoma infected when tested in 10 mice; format: functional
[18] = system: Mus musculus; assay: Weight change in g when a dose of 20 mg/kg administered intraperitoneally to P388 leukemia infected mice; format: functional; settings: route intraperitoneal
Summary of the method: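 P388 model with a single ip dose. Mice (10 per group) were inoculated ip at D0 with 10^6 P388 cells and given one ip drug dose at D1. Body-weight change (g), median survival day, T/C and survivors at D30 were recorded.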

[19] = system: Mus musculus; assay: Median survival day of B16 melanoma infected mice, when a dose of 5 mg/kg administered intraperitoneally; format: functional; settings: route intraperitoneal
Summary of the method: (§6)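 B16 melanoma in hybrid BD F1 mice. At D0 each mouse was inoculated ip with 0.5 mL of homogenate made from 1 g of tumour in 10 mL of physiological serum. Compounds were given ip daily at the stated doses for 9 days (D1-9), with cis-platinum 0.5 mg/kg under the same schedule as positive control.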

[20] = system: Mus musculus; assay: Survivors at day 60 when a dose of 30 mg/kg to B16 melanoma infected mice; 0/10; format: functional
[21] = system: Mus musculus; assay: Median survival day in B16 melanoma cell line when a dose of 30 mg/kg administered intraperitoneally to mice; format: functional; settings: route intraperitoneal; summary of the method: as §6
[22] = system: Mus musculus; assay: Weight change in g when a dose of 30 mg/kg administered intraperitoneally to mice; format: functional; settings: route intraperitoneal

## CCN(CC)CCCNc1ncc(C)c2c1c1cc(O)ccc1n2C
[1]
  Median survival day: 19
[2]
  T/C: 149%
[3]
  Median tumoral volume: 1.38 cm*3
[4]
  Weight change: -5.2 g
[5]
  Median tumoral volume: 3.24 cm*3
[6]
  Median survival day: 23
[7]
  Survivors: 1
[8]
  T/C: 174%
[9]
  T/C: 132%

## Cc1cnc(NCCCN(C)C)c2c3cc(O)ccc3n(C)c12
[10]
  Survivors: 1
[11]
  T/C: 167%
[12]
  T/C: 236%
[13]
  Weight change: -1.9 g
[14]
  T/C: 163%
[15]
  Median survival day: 17.75
[16]
  Median tumoral volume: 0 cm*3
[17]
  Survivors: 0
[18]
  Weight change: -2.5 g
[19]
  Median survival day: 50

## CCN(CC)CCCNc1[nH]cc(C)c2nc3ccc(O)cc3c1-2
[20]
  Survivors: 0
[21]
  Median survival day: 9
[22]
  Weight change: -1 g
